Laboratory results as given in ChEMBL document CHEMBL1158067, “Phenolic glycosides with antioxidant activity from the stem bark of Populus davidiana” (J Nat Prod, 2006).

Assay: ABTS radical scavenging activity assessed as Trolox equivalent antioxidant capacity index
Type: physicochemical
Outline: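 ABTS radical cation generated from 7 mM ABTS in water plus potassium persulfate (final 2.45 mM), held in the dark at room temperature for 16 h, then diluted with water to A734 0.700 ± 0.020. Diluted radical mixed with compound or Trolox standard in MeOH (final 0–20 µM), kept at ambient temperature. A734 read exactly 6 min after mixing, solvent blanks included. Compounds were dosed to give 10–80% inhibition. Percent absorbance decrease was plotted against concentration and referenced to Trolox.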
Work on `O=C(OCc1cc(O)ccc1O[C@@H]1O[C@H](CO)[C@@H](O)[C@H](O)[C@H]1O)c1ccccc1` [SALIREPOSIDE] yielded an Activity of 1.01.
In the case of `O=C(/C=C/c1ccc(O)cc1)OCc1ccccc1O[C@@H]1O[C@H](CO)[C@@H](O)[C@H](O)[C@H]1O` [POPULOSIDE B], the Activity is reported as 1.13.
`O=C(O[C@H]1[C@H](Oc2ccccc2COC(=O)C2(O)C=CCCC2=O)O[C@H](CO)[C@@H](O)[C@@H]1O)c1ccccc1` (some centres not stated) [TREMULACIN] gave an Activity of 0.12.
With `OCc1ccccc1O[C@@H]1O[C@H](CO)[C@@H](O)[C@H](O)[C@H]1O` [SALICIN] the Activity was 0.21.
Work on `O=C(/C=C/c1ccc(O)cc1)OCc1cc(O)ccc1O[C@@H]1O[C@H](CO)[C@@H](O)[C@H](O)[C@H]1O` [POPULOSIDE A] yielded an Activity of 2.07.
For `COc1cc(/C=C/C(=O)OCc2ccccc2O[C@@H]2O[C@H](CO)[C@@H](O)[C@H](O)[C@H]2O)ccc1O` [POPULOSIDE C], the Activity was 1.55.
`Cc1cc(C(C)(C)C)c(O)c(C(C)(C)C)c1` [BUTYLATED HYDROXYTOLUENE] gave an Activity of 0.8.
Compound `O=C(/C=C/c1ccc(O)c(O)c1)OCc1ccccc1O[C@@H]1O[C@H](CO)[C@@H](O)[C@H](O)[C@H]1O` [POPULOSIDE] has an Activity of 1.67.
With `O=C(/C=C/c1ccc(O)cc1)O[C@@H]1O[C@H](CO)[C@@H](O)[C@H](O)[C@H]1O` the Activity was 0.78.
`O=C(O)/C=C/c1ccc(O)c(O)c1` [CAFFEIC ACID] gave an Activity of 1.98.
For `O=C(O[C@H]1[C@H](Oc2ccccc2CO)O[C@H](CO)[C@@H](O)[C@@H]1O)c1ccccc1` [TREMULDIN], the Activity was 0.24.
For `O=C(/C=C/c1ccc(O)cc1)O[C@H]1[C@H](OC2CCCCC2O)O[C@H](CO)[C@@H](O)[C@@H]1O` (some centres not stated) [GRANDIDENTATIN], the Activity was 1.27.
